For one data set, the system named is NIH3T3. Kind of data set: Cytotoxicity against mouse NIH/3T3 cells assessed as cell viability after 96 hrs by SRB assay. Format: cell-based. The note with it: NIH3T3, 96 h. (In SRB staining, fixed cells bind dye roughly in proportion to their protein.)
A short description of data set [1]: Cytotoxicity against human 518A2 cells assessed as cell viability after 96 hrs by SRB assay. Format: functional, cell-based. The note with it: Homo sapiens, 518A2, 96 h.
The subject of another data set is 8505C. Put plainly: Cytotoxicity against human 8505C cells assessed as cell viability after 96 hrs by SRB assay. Format: functional, cell-based. The note with it: Homo sapiens, 8505C, 96 h.
A short description of data set [2]: Cytotoxicity against human A253 cells assessed as cell viability after 96 hrs by SRB assay. Format: functional, cell-based. The note with it: Homo sapiens, A253, 96 h.
The next data set concerns A2780. Put plainly: Cytotoxicity against human A2780 cells assessed as cell viability after 96 hrs by SRB assay. The note with it: Homo sapiens, A2780, 96 h. Format: functional, cell-based.
Another data set concerns A549. Kind of data set: Cytotoxicity against human A549 cells assessed as cell viability after 96 hrs by SRB assay. Format: functional, cell-based. The note with it: Homo sapiens, A549, 96 h.
Another data set concerns DLD-1. Kind of data set: Cytotoxicity against human DLD1 cells assessed as cell viability after 96 hrs by SRB assay. Format: functional, cell-based. The note with it: Homo sapiens, DLD-1, 96 h.
A further data set relates to MCF7. Put plainly: Cytotoxicity against human MCF7 cells assessed as cell viability after 96 hrs by SRB assay. Format: functional, cell-based. The note with it: Homo sapiens, MCF7, 96 h.
Data set [3] in a line: Cytotoxicity against human Lipo cells assessed as cell viability after 96 hrs by SRB assay. Format: functional, cell-based. The note with it: Homo sapiens, Lipo, 96 h.
The next data set deals with SW-1736. Kind of data set: Cytotoxicity against human SW1736 cells assessed as cell viability after 96 hrs by SRB assay. Format: functional, cell-based. The note with it: Homo sapiens, SW-1736, 96 h.
Data set [4] can be described thus: Solubility of the compound in water/DMSO mixture. Format: physicochemical. Put shortly: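 Solubility was measured in water/DMSO (95:5, v/v) by HPLC with UV/vis detection.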

Here are results for eight molecules from ChEMBL document CHEMBL2321859, “Cytotoxic betulin-derived hydroxypropargylamines trigger apoptosis” (Bioorg Med Chem, 2013).

SMILES strings stand for the structures. pIC50: −log10 of the molar value. Converted amounts (≈) assume the structure as drawn.

On to `C=C(C)[C@@H]1CC[C@]2([C@H](O)C#CCN(C3CCCCC3)C3CCCCC3)CC[C@]3(C)[C@H](CC[C@@H]4[C@@]5(C)CC[C@H](OC(C)=O)C(C)(C)[C@@H]5CC[C@]43C)[C@@H]12.Cl`, for which the pIC50 (with NIH3T3; in [1]; in the data set with 8505C; in data set [2]; in the data set with A2780; with A549) was < 4.52 throughout. Also, the pIC50 (in the data set with DLD-1; in the data set on MCF7; in [3]; in the data set on SW-1736) was < 4.52 in each case. In addition, in [4] (water/DMSO mixture, read-out: solubility), the solubility amounted to 100 µg/mL.
As for `C=C(C)[C@@H]1CC[C@]2([C@H](O)C#CCN3CCSCC3)CC[C@]3(C)[C@H](CC[C@@H]4[C@@]5(C)CC[C@H](OC(C)=O)C(C)(C)[C@@H]5CC[C@]43C)[C@@H]12`, the pIC50 was 5.06 in the data set on NIH3T3; 5.03 in [1]; 5.70 in the data set on 8505C; 5.12 in [2]; 5.37 in the data set on A2780; 4.79 in the data set with A549. Further, the pIC50 with DLD-1 is 4.72; in the data set on MCF7, 5.42; in [3] it was 5.46; in the data set on SW-1736, 5.43.
On to `C=C(C)[C@@H]1CC[C@]2([C@H](O)C#CCN(C(C)C)C(C)C)CC[C@]3(C)[C@H](CC[C@@H]4[C@@]5(C)CC[C@H](O)C(C)(C)[C@@H]5CC[C@]43C)[C@@H]12`, for which the pIC50 in the data set with NIH3T3 is 5.21; in [1], 5.19; in the data set on 8505C, 5.24; in data set [2], 5.09; with A2780, 5.27; in the data set with A549 it was 5.08. Besides, the pIC50 was 5.04 in the data set with DLD-1, 5.09 in the data set with MCF7, 4.99 in data set [3] and 5.40 in the data set with SW-1736.
As for `C=C(C)[C@@H]1CC[C@]2(C(=O)O)CC[C@]3(C)[C@H](CC[C@@H]4[C@@]5(C)CC[C@H](O)C(C)(C)[C@@H]5CC[C@]43C)[C@@H]12` [BETULINIC ACID], the pIC50 with NIH3T3 is 5.00; with A2780, 4.96; in data set [3], 5.01. The solubility in data set [4] (buffer) is 166 µg/mL (≈ 363 µM).
As to `C=C(C)[C@@H]1CC[C@]2([C@H](O)C#CCN3CCCCCC3)CC[C@]3(C)[C@H](CC[C@@H]4[C@@]5(C)CC[C@H](OC(C)=O)C(C)(C)[C@@H]5CC[C@]43C)[C@@H]12`, the negative logarithm of the IC50 (pIC50) in the data set on NIH3T3 is 4.77; in data set [1], 4.65; with 8505C, 4.49; in data set [2], 4.70; with A2780, 4.84; with A549 it was 4.33. Further, the pIC50 in the data set with DLD-1 was 4.39; in the data set with MCF7, 4.87; in [3] it was < 4.52; in the data set with SW-1736 it was 4.49.
For `C=C(C)[C@@H]1CC[C@]2([C@H](O)C#CCN(CCC)CCC)CC[C@]3(C)[C@H](CC[C@@H]4[C@@]5(C)CC[C@H](OC(C)=O)C(C)(C)[C@@H]5CC[C@]43C)[C@@H]12`, the pIC50 with NIH3T3 is < 4.52; in data set [1] it was 4.68; with 8505C, 4.55; in [2] it was 4.82; in the data set on A2780, 4.92; in the data set on A549, 4.59. For the same molecule, the pIC50 is 4.68 with DLD-1, 4.78 in the data set with MCF7, 4.62 in data set [3] and 5.12 in the data set on SW-1736.
Consider `C#C[C@H](O)[C@]12CC[C@@H](C(=C)C)[C@@H]1[C@H]1CC[C@@H]3[C@@]4(C)CC[C@H](OC(C)=O)C(C)(C)[C@@H]4CC[C@@]3(C)[C@]1(C)CC2`, for which the pIC50 is 4.49 in the data set on NIH3T3; 4.49 in data set [1]; 4.64 in the data set with 8505C; 4.78 in data set [2]; 5.03 in the data set on A2780; 4.37 in the data set with A549. The pIC50 in the data set with DLD-1 is < 4.52; with MCF7 it was 4.69; in data set [3] it was 4.54; in the data set with SW-1736 it was 4.64.
With `C#C[C@H](O)[C@]12CC[C@@H](C(=C)C)[C@@H]1[C@H]1CC[C@@H]3[C@@]4(C)CCC(=O)C(C)(C)[C@@H]4CC[C@@]3(C)[C@]1(C)CC2`, the pIC50 with NIH3T3 was < 4.46; in [1], 4.65; in the data set on 8505C, 4.78; in [2], 4.87; in the data set with A2780, 5.01; with A549 it was 4.67. The pIC50 is 4.72 with DLD-1, 4.77 in the data set with MCF7, 4.66 in data set [3] and 4.74 with SW-1736.

As usually defined, the pIC50 is −log10 of the IC50, conventionally taken in molar units. As usually defined, the solubility is the dissolved amount per volume that the medium holds.
